Results as given in ChEMBL document CHEMBL5705898 (Proc Natl Acad Sci U S A, 2014).

Columns and labels:
[1] = Inhibition of SETD7 V274E mutant (unknown origin) using biotinylated H3 (1-25) peptide as substrate incubated for 1 hrs in presence of 3H-SAM by radioactivity based assay; design: species or system Homo sapiens
Method in brief: (§1)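 Scintillation proximity assay on recombinant E. coli-expressed human SETD7(1–366) mutant forms. Read-out was incorporation of the ³H-methyl group from ³H-SAM into histone H3(1–25) peptide, with 2 µM SAM, 2 µM H3(1–25) and 2 nM enzyme. IC50 is given as the mean ± SD of triplicate runs.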

[2] = molecular target: 5-hydroxytryptamine receptor 2A (Homo sapiens) (UniProt P28223); assay: Inhibition of human 5-HT2A receptor at 10 uM relative to control
[3] = molecular target: Alpha-2B adrenergic receptor (Homo sapiens, UniProt P18089); assay: Inhibition of human alpha 2B receptor
[4] = molecular target: Acetylcholinesterase (Homo sapiens) (UniProt P22303); assay: Inhibition of human acetylcholinesterase at 10 uM relative to control
[5] = molecular target: Platelet-activating factor receptor (Homo sapiens) (UniProt P25105); assay: Inhibition of human PAF receptor at 10 uM relative to control
[6] = molecular target: Muscarinic acetylcholine receptor M2 (Homo sapiens) (UniProt P08172); assay: Inhibition of human M2 receptor at 10 uM relative to control
[7] = molecular target: Mu-type opioid receptor (Homo sapiens) (UniProt P35372); assay: Inhibition of human mu opioid receptor at 10 uM relative to control
[8] = molecular target: Melanocortin receptor 4 (Homo sapiens) (UniProt P32245); assay: Inhibition of human MC4 at 10 uM relative to control
Homo sapiens [9] = species: Homo sapiens; assay: Inhibition of human TR at 10 uM relative to control
[10] = molecular target: Oxysterols receptor LXR-beta (Homo sapiens) (UniProt P55055); assay: Inhibition of human LXRbeta at 10 uM relative to control
[11] = molecular target: Sodium-dependent noradrenaline transporter (Homo sapiens) (UniProt P23975); assay: Inhibition of human norepinephrine transporter at 10 uM relative to control
[12] = molecular target: Neuronal acetylcholine receptor; alpha4/beta2 (Homo sapiens) (UniProt P17787+P43681); assay: Inhibition of human N neuronal alpha4 beta2 receptor at 10 uM relative to control; assay type: protein-complex assay
[13] = molecular target: Adenosine receptor A1 (Homo sapiens) (UniProt P30542); assay: Inhibition of human A1 receptor at 10 uM relative to control
[14] = molecular target: Muscarinic acetylcholine receptor M4 (Homo sapiens) (UniProt P08173); assay: Inhibition of human M4 receptor at 10 uM relative to control
[15] = molecular target: Matrix metalloproteinase-9 (Homo sapiens) (UniProt P14780); assay: Inhibition of human MMP-9 at 10 uM relative to control
Homo sapiens [16] = species: Homo sapiens; assay: Inhibition of human 5-HT3 receptor at 10 uM relative to control
[17] = molecular target: 5-hydroxytryptamine receptor 1B (Homo sapiens) (UniProt P28222); assay: Inhibition of 5-HT1B receptor (unknown origin) at 10 uM relative to control
[18] = molecular target: cGMP-specific 3',5'-cyclic phosphodiesterase (Homo sapiens) (UniProt O76074); assay: Inhibition of human PDE5 at 10 uM relative to control
[19] = molecular target: Catechol O-methyltransferase (Homo sapiens) (UniProt P21964); assay: Inhibition of COMT (unknown origin) at 10 uM relative to control
[20] = molecular target: Glutamate receptor ionotropic AMPA (Homo sapiens) (UniProt P48058+P42263+P42262+P42261); assay: Inhibition of human AMPA receptor at 10 uM relative to control; assay type: protein-complex assay
[21] = molecular target: 5-hydroxytryptamine receptor 7 (Homo sapiens) (UniProt P34969); assay: Inhibition of human 5-HT7 receptor at 10 uM relative to control
[22] = molecular target: D(3) dopamine receptor (Homo sapiens) (UniProt P35462); assay: Inhibition of human D3 receptor at 10 uM relative to control
[23] = molecular target: Vasopressin V2 receptor (Homo sapiens) (UniProt P30518); assay: Inhibition of human V2 receptor at 10 uM relative to control
[24] = molecular target: Sodium-dependent dopamine transporter (Homo sapiens) (UniProt Q01959); assay: Inhibition of human dopamine transporter at 10 uM relative to control
[25] = Inhibition of SETD7 H252W mutant (unknown origin) using biotinylated H3 (1-25) peptide as substrate incubated for 1 hrs in presence of 3H-SAM by radioactivity based assay; design: species or system Homo sapiens; method in brief: as §1
[26] = molecular target: Vasoactive intestinal polypeptide receptor 1 (Homo sapiens) (UniProt P32241); assay: Inhibition of human VPAC1 at 10 uM relative to control
Homo sapiens [27] = species: Homo sapiens; assay: Inhibition of Na+ channel site 2 (unknown origin) at 10 uM relative to control
[28] = molecular target: Beta-1 adrenergic receptor (Homo sapiens) (UniProt P08588); assay: Inhibition of human beta 1 receptor at 10 uM relative to control
[29] = molecular target: cGMP-inhibited 3',5'-cyclic phosphodiesterase 3B (Homo sapiens) (UniProt Q13370); assay: Inhibition of human PDE3B at 10 uM relative to control
[30] = molecular target: Somatostatin receptor type 1 (Homo sapiens) (UniProt P30872); assay: Inhibition of human sst1 at 10 uM relative to control
[31] = molecular target: Leukotriene B4 receptor 1 (Homo sapiens) (UniProt Q15722); assay: Inhibition of human BLT1 at 10 uM relative to control
Homo sapiens [32] = species: Homo sapiens; assay: Inhibition of human UT at 10 uM relative to control
[33] = molecular target: Somatostatin receptor type 4 (Homo sapiens) (UniProt P31391); assay: Inhibition of human sst4 at 10 uM relative to control
[34] = molecular target: High affinity choline transporter 1 (Homo sapiens) (UniProt Q9GZV3); assay: Inhibition of human choline transporter (CHT1) at 10 uM relative to control
[35] = molecular target: Prostaglandin G/H synthase 1 (Homo sapiens) (UniProt P23219); assay: Inhibition of human COX1 at 10 uM relative to control
[36] = molecular target: Calcium/calmodulin-dependent protein kinase type II subunit alpha (Homo sapiens) (UniProt Q9UQM7); assay: Inhibition of human CaMK2alpha at 10 uM relative to control
[37] = molecular target: Endothelin receptor type B (Homo sapiens) (UniProt P24530); assay: Inhibition of human ETB receptor at 10 uM relative to control
[38] = molecular target: Neprilysin (Homo sapiens) (UniProt P08473); assay: Inhibition of human neutral endopeptidase at 10 uM relative to control
[39] = molecular target: Cholecystokinin receptor type A (Homo sapiens) (UniProt P32238); assay: Inhibition of human CCK1 receptor at 10 uM relative to control
Caspase-3 (Homo sapiens) = Caspase-3 (Homo sapiens) (UniProt P42574); assay: Inhibition of human caspase-3 at 10 uM relative to control
[40] = molecular target: Kappa-type opioid receptor (Homo sapiens, UniProt P41145); assay: Inhibition of human kappa opioid receptor at 10 uM relative to control
Homo sapiens [41] = species: Homo sapiens; assay: Inhibition of human CDK2/CycA at 10 uM relative to control
Homo sapiens [42] = species: Homo sapiens; assay: Inhibition of SKCa channel (unknown origin) at 10 uM relative to control

Endothelin receptor type B (Homo sapiens), sequence (P24530 whole entry): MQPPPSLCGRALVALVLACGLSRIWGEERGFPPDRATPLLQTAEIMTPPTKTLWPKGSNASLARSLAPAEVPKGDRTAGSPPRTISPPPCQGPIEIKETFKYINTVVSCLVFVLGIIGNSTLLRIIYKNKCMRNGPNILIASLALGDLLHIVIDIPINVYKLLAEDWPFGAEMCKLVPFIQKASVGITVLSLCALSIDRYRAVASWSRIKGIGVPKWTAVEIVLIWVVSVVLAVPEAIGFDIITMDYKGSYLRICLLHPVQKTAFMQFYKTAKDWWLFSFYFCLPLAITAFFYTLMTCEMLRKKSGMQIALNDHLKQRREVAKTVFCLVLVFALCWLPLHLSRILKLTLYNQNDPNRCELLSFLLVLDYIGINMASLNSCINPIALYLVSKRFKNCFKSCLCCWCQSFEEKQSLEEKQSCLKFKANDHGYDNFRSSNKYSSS
Melanocortin receptor 4 (Homo sapiens), sequence (P32245 whole entry): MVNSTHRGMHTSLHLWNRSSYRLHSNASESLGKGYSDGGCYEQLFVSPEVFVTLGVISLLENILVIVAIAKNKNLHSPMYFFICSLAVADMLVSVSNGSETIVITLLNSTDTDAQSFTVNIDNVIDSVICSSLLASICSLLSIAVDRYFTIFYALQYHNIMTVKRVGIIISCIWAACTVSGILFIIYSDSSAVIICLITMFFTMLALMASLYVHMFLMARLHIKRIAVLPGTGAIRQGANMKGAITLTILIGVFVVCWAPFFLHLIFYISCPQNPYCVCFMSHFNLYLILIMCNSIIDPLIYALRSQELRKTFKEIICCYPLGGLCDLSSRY
Alpha-2B adrenergic receptor, sequence (P18089 whole entry): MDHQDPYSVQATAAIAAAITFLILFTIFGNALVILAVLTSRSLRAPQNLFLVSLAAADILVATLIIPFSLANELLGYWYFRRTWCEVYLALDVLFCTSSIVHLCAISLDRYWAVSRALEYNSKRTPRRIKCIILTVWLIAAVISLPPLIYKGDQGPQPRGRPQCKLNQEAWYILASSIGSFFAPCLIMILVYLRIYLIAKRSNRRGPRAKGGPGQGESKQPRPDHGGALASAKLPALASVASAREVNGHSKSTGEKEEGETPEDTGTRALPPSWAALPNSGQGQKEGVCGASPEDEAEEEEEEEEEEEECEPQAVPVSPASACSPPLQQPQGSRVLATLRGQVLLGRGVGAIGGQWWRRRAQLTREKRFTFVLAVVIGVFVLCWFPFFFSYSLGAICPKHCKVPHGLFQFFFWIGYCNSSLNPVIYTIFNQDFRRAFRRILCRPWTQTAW
Calcium/calmodulin-dependent protein kinase type II subunit alpha (Homo sapiens), sequence (Q9UQM7 whole entry): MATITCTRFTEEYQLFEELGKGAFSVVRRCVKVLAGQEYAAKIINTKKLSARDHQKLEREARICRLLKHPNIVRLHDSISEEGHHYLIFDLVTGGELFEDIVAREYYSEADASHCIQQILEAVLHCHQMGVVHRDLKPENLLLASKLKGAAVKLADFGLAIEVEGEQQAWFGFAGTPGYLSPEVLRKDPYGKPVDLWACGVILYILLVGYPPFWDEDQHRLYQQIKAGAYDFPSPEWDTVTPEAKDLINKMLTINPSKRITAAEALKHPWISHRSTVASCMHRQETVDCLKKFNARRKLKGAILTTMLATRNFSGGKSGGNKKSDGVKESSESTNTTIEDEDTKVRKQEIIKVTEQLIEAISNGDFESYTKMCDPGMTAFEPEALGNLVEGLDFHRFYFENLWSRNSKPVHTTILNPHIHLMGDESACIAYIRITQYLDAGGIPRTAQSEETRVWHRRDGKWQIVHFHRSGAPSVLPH
5-hydroxytryptamine receptor 1B (Homo sapiens), sequence (P28222 whole entry): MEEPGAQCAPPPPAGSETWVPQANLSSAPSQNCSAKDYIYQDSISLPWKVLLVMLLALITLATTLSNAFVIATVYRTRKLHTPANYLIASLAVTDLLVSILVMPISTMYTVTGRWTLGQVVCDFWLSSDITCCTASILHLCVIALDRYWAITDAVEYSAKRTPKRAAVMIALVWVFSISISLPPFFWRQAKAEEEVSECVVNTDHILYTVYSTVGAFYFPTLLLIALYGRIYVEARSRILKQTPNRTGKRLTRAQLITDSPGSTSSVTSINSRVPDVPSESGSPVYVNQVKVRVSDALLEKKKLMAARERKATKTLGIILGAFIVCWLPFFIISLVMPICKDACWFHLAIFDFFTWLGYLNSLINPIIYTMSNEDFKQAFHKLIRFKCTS
Prostaglandin G/H synthase 1 (Homo sapiens), sequence (P23219 whole entry): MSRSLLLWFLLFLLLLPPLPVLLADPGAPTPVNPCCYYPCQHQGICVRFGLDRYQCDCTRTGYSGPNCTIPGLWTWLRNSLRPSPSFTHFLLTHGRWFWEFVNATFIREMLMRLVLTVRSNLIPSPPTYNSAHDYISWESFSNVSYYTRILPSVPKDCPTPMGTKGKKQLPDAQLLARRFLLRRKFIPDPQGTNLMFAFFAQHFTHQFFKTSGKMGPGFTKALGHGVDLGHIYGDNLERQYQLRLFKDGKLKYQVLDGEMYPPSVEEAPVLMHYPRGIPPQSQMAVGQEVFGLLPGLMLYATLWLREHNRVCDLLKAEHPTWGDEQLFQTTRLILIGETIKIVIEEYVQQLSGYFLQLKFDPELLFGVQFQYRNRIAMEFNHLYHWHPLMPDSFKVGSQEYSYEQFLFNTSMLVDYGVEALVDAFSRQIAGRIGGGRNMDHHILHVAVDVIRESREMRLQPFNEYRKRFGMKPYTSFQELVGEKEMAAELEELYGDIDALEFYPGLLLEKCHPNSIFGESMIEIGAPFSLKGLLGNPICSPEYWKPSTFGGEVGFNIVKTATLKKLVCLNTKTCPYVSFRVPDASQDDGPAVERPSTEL
High affinity choline transporter 1 (Homo sapiens), sequence (Q9GZV3 whole entry): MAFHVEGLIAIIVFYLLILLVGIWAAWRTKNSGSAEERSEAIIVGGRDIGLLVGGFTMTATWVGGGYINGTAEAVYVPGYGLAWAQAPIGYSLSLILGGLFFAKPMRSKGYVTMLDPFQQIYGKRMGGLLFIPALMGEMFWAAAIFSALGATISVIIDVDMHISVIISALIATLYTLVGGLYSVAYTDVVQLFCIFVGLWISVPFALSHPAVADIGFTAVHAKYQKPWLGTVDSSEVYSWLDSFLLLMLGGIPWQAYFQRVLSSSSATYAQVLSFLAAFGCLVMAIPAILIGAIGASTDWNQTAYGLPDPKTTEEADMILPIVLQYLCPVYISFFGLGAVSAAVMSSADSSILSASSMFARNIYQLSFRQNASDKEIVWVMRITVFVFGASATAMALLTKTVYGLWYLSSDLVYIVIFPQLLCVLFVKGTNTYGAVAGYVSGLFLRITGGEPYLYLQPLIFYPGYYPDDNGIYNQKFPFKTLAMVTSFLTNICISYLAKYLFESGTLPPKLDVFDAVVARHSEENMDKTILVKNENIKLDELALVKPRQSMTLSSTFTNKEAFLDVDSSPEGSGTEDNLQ
Catechol O-methyltransferase (Homo sapiens), sequence (P21964 whole entry): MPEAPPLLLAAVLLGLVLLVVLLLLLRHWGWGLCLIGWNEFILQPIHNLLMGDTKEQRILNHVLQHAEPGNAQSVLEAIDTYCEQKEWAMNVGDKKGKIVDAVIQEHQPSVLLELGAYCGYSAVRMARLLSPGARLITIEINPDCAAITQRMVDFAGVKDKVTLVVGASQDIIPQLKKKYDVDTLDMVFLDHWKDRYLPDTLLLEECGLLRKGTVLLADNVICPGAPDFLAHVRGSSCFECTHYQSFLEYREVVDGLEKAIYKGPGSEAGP
Kappa-type opioid receptor, sequence (P41145 whole entry): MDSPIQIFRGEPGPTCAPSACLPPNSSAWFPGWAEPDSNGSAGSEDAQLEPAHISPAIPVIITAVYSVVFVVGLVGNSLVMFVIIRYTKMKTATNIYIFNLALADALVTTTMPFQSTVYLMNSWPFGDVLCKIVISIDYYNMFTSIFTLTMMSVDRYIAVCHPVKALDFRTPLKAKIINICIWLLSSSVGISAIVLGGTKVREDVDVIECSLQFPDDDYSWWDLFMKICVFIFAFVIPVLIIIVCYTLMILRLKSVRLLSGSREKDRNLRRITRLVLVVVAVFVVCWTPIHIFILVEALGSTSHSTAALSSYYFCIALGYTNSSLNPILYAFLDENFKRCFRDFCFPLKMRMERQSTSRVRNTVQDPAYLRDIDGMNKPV
Leukotriene B4 receptor 1 (Homo sapiens), sequence (Q15722 whole entry): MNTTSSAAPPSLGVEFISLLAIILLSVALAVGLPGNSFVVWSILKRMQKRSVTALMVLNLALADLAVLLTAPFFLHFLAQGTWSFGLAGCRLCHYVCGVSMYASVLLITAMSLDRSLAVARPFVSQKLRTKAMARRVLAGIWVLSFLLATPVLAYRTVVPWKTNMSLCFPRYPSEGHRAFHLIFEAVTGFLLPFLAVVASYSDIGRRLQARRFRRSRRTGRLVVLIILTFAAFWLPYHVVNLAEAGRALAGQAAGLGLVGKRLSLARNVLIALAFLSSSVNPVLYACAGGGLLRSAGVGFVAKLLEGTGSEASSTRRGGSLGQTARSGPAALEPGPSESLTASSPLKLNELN
Sodium-dependent noradrenaline transporter (Homo sapiens), sequence (P23975 whole entry): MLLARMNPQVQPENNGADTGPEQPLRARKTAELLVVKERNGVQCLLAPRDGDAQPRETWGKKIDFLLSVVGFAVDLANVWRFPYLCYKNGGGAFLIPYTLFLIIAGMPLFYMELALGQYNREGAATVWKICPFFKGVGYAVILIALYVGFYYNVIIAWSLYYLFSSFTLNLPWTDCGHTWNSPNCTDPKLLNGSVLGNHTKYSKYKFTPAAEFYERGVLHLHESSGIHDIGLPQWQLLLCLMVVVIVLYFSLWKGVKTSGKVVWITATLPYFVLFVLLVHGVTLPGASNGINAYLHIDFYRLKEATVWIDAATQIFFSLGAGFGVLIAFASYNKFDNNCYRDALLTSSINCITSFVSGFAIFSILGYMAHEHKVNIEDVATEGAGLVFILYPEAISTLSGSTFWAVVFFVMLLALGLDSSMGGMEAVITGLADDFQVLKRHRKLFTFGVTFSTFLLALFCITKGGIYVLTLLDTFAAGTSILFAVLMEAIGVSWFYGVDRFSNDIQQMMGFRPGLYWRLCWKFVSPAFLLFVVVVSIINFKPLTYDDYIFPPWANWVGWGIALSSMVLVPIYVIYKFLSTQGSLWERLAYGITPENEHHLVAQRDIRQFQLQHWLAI

O=C([C@@H](Cc1cccc(C(F)(F)F)c1)NS(=O)(=O)c1cc(F)c2c(c1)CCNC2)N1CCCC1
IC50 [1]: 10800 nM | inhibition [2]: 3% | IC50 [3]: 1300 nM | inhibition [4]: 0% | inhibition [5]: 6% | inhibition [6]: 3% | inhibition [7]: 47% | inhibition [8]: 15% | inhibition (Homo sapiens [9]): 5% | inhibition [10]: 5% | inhibition [11]: 10% | inhibition [12]: -4% | inhibition [13]: -10% | inhibition [14]: 19% | inhibition [15]: -9% | inhibition (Homo sapiens [16]): -2% | inhibition [17]: 7% | inhibition [18]: 1% | inhibition [19]: -9% | inhibition [20]: 2% | inhibition [21]: 41% | inhibition [22]: 43% | inhibition [23]: 11% | inhibition [24]: 2% | IC50 [25]: 2630 nM | inhibition [26]: -8% | inhibition (Homo sapiens [27]): 43% | inhibition [28]: -6% | inhibition [29]: -5% | inhibition [30]: 5% | inhibition [31]: -8% | inhibition (Homo sapiens [32]): 38% | inhibition [33]: 27% | inhibition [34]: 9% | inhibition [35]: 4% | inhibition [36]: 6% | inhibition [37]: 12% | inhibition [38]: -6% | inhibition [39]: 8% | inhibition (Caspase-3 (Homo sapiens)): 2% | inhibition [40]: 55% | inhibition (Homo sapiens [41]): -1% | inhibition (Homo sapiens [42]): 5%
